This note sets out measurements from the EternaBench riboswitch data.

This series has as its system MS2 coat protein. Description: apparent Kd, MS2 coat protein; higher = weaker binding; RNA-MaP array; FMN 200 µM where present. A digest of the protocol: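 The titrant was SNAP-549-labelled MS2 coat protein, run from 0.7 or 1.5 nM in doubling steps to 3 µM. It was applied to designs transcribed by stalled E. coli RNA polymerase on Illumina sequencing-chip clusters, without ligand first and then with constant ligand, in 100 mM Tris-HCl pH 7.5, 80 mM KCl, 4 mM MgCl2, BSA, DTT, yeast tRNA and Tween-20. The apparent Kd is the median of filtered per-cluster binding-curve fits, with green signal normalised to red-channel RNA signal and control-cluster median Fmax.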

[1] abbreviates: designed as: OFF switch for flavin mononucleotide, no ligand.
Setting [2] is: ligand present: flavin mononucleotide, designed as: OFF switch for flavin mononucleotide.
[3] abbreviates: designed as: ON switch for flavin mononucleotide, no ligand.
[4] abbreviates: ligand present: flavin mononucleotide, designed as: ON switch for flavin mononucleotide.

The term apparent Kd denotes the concentration giving half-maximal binding under the conditions of the assay. Take “GGUGGACAUGAGGAUCACCCAUGUGAGGAUAUCGGCCGGCUAGUGGUGGCUGGCUUCUCGAGAAGGCGCAUAGU”: the “apparent Kd” value reads like this: under setting [1], 61.8 nM; under setting [2], 99.7 nM.
The like results for “GUAGAGUAGUGAGGAUAUACGAGUUCGAUAGAACGGCGAUCCAAUAAUACAUGAGGAUCACCCAUGUAGAAGGCACUUCUCUAC” were, in that order, 9.33 nM and 112 nM.
The like results for “GCCUUACCGGUCAGGAUAUACACCCGUCACUCCUUGUAGAAGGGACAUGAGGAUCACCCAUGUACAUUACAUUC” were, in that order, 27.2 nM and 26.8 nM.
Taken in the same sequence, the figures for “UGGAGGUCAGGAUAUGCAUGGCGGGACUUGCGUCGUGGCGUGCAGAAGGGACAUGAGGAUCACCCAUGUGGAGU” were 112 nM and 77.4 nM.
Consider “CCCUACACCGAGAAGGGCACGUAUUGAAGAGGGUGCCAGGAACAUCACAUGAGGAUCACCCAUGUGCAGGAUAUCGGCAGGAAC”, for which the “apparent Kd” value amounted to 9.41 nM under setting [1] and 19.9 nM under setting [2].
Turning to “AAGAAAUGGGAGUGAUCUGGUUCCGAGGAUAUAGGCAUCGGUACAUGAGGAUCACCCAUGUCCGACUAGAAGGCGGACGGGUCC”, the “apparent Kd” value was found to be 34.1 nM under setting [3] and 8.76 nM under setting [4].
Regarding “CUGGUGUGAGGAUAUCAGGACACGCCCGAGGGCGUGUCAAAUGAGAAGGCACAUGAGGAUCACCCAUGUGGGAC”, the “apparent Kd” value was determined as 42.3 nM under setting [1] and 99.6 nM under setting [2].
On to “GUGACCCAUUAACAGUUACCACAUGAGGAUCACCCAUGUGCGAAGGAUAUAGACUGCUAUGCGUGCUAGAAGGUCGCGCGUGGC”, for which the “apparent Kd” value under setting [1] is 6.32 nM and the “apparent Kd” value under setting [2] was 6.63 nM.
With “UGGUAACAUGAGGAUCACCCAUGUCAAAUGAAUCGAGGAUAUGGGAAUUAACAACACAAACUAGAAGGCGAAUUUG”, the “apparent Kd” value by setting is: under setting [3], 303 nM; under setting [4], 247 nM.
Regarding “GCCACACAUGAGGAUCACCCAUGUGAGGAUAUCAUGCUUCGUAGUAAACUACGAAGUGUGAGAAGGCACAUGGC”, the “apparent Kd” value stood at 33.4 nM under setting [1] and 155 nM under setting [2].
Taken in the same sequence, the figures for “GCCAGGAUGUGAGGAUAUGCUGAGGAUAACUCAGCAGAAGGCACAUGAGGAUCACCCAUGUAAACUUAUCAUAAAUACCCUGGC” were 14.3 nM and 21.2 nM.
In the case of “GAUCUGUCGGUUGACCCAACAUGAGGAUCACCCAUGUAUGUGGAGGAUAUCUAGAUCUGCGGACGAGAGAAGGCCGCAUACGUU”, the “apparent Kd” value under setting [1] came to 69 nM and the “apparent Kd” value under setting [2] was 421 nM.
As to “UAUUUUAACUAAGGAUAUCUAUAAUAAUUUGAAACAUGAGGAUCACCCAUGUUCAUGGGUUUUUAAGAGAAGGUAGAUGAAUAA”, the “apparent Kd” value under setting [3] was 59.8 nM and the “apparent Kd” value under setting [4] stood at 26.1 nM.
For the sequence “CUCUUGUAAGGAUAUGACUACAUAAAAAAAAAAAAAUGUAGUCAGAAGGUACAUGAGGAUCACCCAUGUACUAA”, the “apparent Kd” value by setting is: under setting [1], 20.9 nM; under setting [2], 22.1 nM.
The like results for “GCAAGAAUAGGAUAUACACCAUGUCAGCUUCUAUACAACGCACAUGAGGAUCACCCAUGUAGAAGGGUUCUCUC” were, in that order, 553 nM and 504 nM.
The like results for “GUUAUUUAUGUAGGAUAUGCGAGGCGAGCCUGAGCAGAAGGACAUGAGGAUCACCCAUGUAUUGCGGUUUAUGUUCAGAUCGCU” were, in that order, 15.3 nM and 19 nM.
Taken in the same sequence, the figures for “UCCGCUCGAGGAUAUACAUGAGGAUCACCCAUGUUUCCCUGUUGUUUGGCCUUAGGAUGUAGAAGGCGACGUUA” were 17.7 nM and 17.8 nM.
For the sequence “CUAGAUAUGUAAGGAUAUAUAGUGGAAUACACUAUAGAAGGUAUGUGAUAACAUGAGGAUCACCCAUGUCAUUGGAUAUCUAGA”, the “apparent Kd” value worked out at 67.5 nM under setting [3] and 60.3 nM under setting [4].
With “GAAUAGCGAGGAUAUGCAAUGAAGAUAGUACGAUAUGGCUGACAUGAGGAUCACCCAUGUAGAAGGCGCUGAUC”, the “apparent Kd” value came to 44.8 nM under setting [1] and 40 nM under setting [2].
The like results for “CUUCUCGUUGUGAGGAUAUCGUUUUCGUCUCGGAUCGAGAAGGCACAUGAGGAUCACCCAUGUUUGUUGUGGUU” were, in that order, 115 nM and 103 nM.
The like results for “CCAGGCAGUGUGAGGAUAUGCUGGUCCUUGGAUCAGCAGAAGGCACAUGAGGAUCACCCAUGUGAAGAGCUUGG” were, in that order, 23.9 nM and 115 nM.
The like results for “CCGGAAAUGCAGGAUAUCGUAUCGGAUACGAUACGAGAAGGGUAUACAUGAGGAUCACCCAUGUGUCCUACCGG” were, in that order, 18.4 nM and 22.1 nM.
As to “AGUUGAAGGUAGAAGGGUGACAUGAGGAUCACCCAUGUGCGAGCAUCGGACGAAGAUGGCUCGCCACAGGAUAUACCUUCAAUU”, the “apparent Kd” value worked out at 41.2 nM under setting [3] and 44.4 nM under setting [4].
“CUCAUGAGAGGAUAUACAUGAGGAUCACCCAUGUUCUUAUCUCGUCGGGCUCCAUUACGUAGAAGGCUCAUUUG”: the “apparent Kd” value was found to be 29.4 nM under setting [1] and 46.9 nM under setting [2].
For the sequence “GGGUACAUCGGAGGAUAUCAUGUAAAUACAUGAGGAUCACCCAUGUCGAUGGAGACAUCAGAGAUUGAGAAGGCCGAUGUACCG”, the “apparent Kd” value under setting [3] worked out at 14.9 nM and the “apparent Kd” value under setting [4] is 6.15 nM.
Take “GGAAAGUGAGGAUAUGGUAAUUUAAUUAUUAAUUAAUUAAUCCAGAAGGCACAUGAGGAUCACCCAUGUAAAGG”: the “apparent Kd” value under setting [1] stood at 35.9 nM and the “apparent Kd” value under setting [2] was 61.4 nM.
With “AUUUUAUAAUAGAAGGAAGACUUCAUGAGGAUCACCCAUGUGUUGGUACUUAGGAUAUGUAAUAACAUGAGGAUCACCCAUGUC”, the “apparent Kd” value runs as follows: under setting [3], 25.6 nM; under setting [4], 26.1 nM.
As to “AUUUGAAUCGUAGGAUAUCGCUUAAAUUUACCACGAGAAGGACGAACAUGAGGAUCACCCAUGUAACAUGGUGUAGAUAAUUUG”, the “apparent Kd” value under setting [1] amounted to 159 nM and the “apparent Kd” value under setting [2] was 440 nM.
The like results for “AAAACGUGAGGAUAUACAUGAGGAUCACCCAUGUGAAACAGGAAAAACUGAAAGAAAAGUAGAAGGCACGAAAA” were, in that order, 33.4 nM and 50.1 nM.
As to “GGGAAGUAAGGAUAUGCUGCUCGUCACUUGCGUGAUGAGUAGCAGAAGGUACAUGAGGAUCACCCAUGUAAAAA”, the “apparent Kd” value under setting [1] amounted to 30.2 nM and the “apparent Kd” value under setting [2] came to 28.6 nM.
Taken in the same sequence, the figures for “UUUUUACAUGAGGAUCACCCAUGUCAGGAUAUCGUUAUAUUUUAUUAUUUUAUUUUUUCGAGAAGGGACUAUUA” were 90.3 nM and 58.6 nM.
The like results for “CUAUACAUAUCAGGAUAUCAUCGAGUGGAUUAACACAGUGAUUACAUGAGGAUCACCCAUGUGCUUGAGAAGGGAUUACUAUUU” were, in that order, 14.6 nM and 12.9 nM.
Take “CGUGUCGUAUGAGGAUAUGGUCAGCUUUGCUGACCAGAAGGCAUGUCAAUAGACAUGAGGAUCACCCAUGUAGUAAAGACACGA”: the “apparent Kd” value is, setting by setting: under setting [3], 378 nM; under setting [4], 40.6 nM.
“GUAAAUCAUGUAGGAUAUGCAUGGCGAAGCUACGCAGAAGGACAUGAGGAUCACCCAUGUCUCUCCGUCUGCAUACAGACGGAG”: the “apparent Kd” value is, setting by setting: under setting [1], 26.9 nM; under setting [2], 230 nM.
The like results for “GCUAGGCAUGUCAGGAUAUGCUGUACCUUGGUACAGCAGAAGGGACAUGAGGAUCACCCAUGUGCCUAUCUAGC” were, in that order, 42.9 nM and 419 nM.
Taken in the same sequence, the figures for “CAGUACUGAGGAUAUACAUGAGGAUCACCCAUGUGCUUUAGCUAGGAUACUAGCAUCAGUAGAAGGCAGUACUG” were 12.8 nM and 29.4 nM.
Taken in the same sequence, the figures for “AUCAUGUAAGGAUAUCUUACAUGUAUCGAAAGAUACAGUUAAGAGAAGGUACAUGAGGAUCACCCAUGUAUAAC” were 29 nM and 45.5 nM.
For the sequence “UAAUAUUUAUAAUAUUAUUACAUUAGAAGGCAAGACAUGUGGAUACAUGAGGAUCACCCAUGUAUUGAGGAUAUAGACAUAUAU”, the “apparent Kd” value came to 14.6 nM under setting [1] and 21.7 nM under setting [2].
Taken in the same sequence, the figures for “GAGUGACAUGAGGAUCACCCAUGUGAGGAUAUCGGACGGACCUAGUUAACAUCCGCCGCGAGAAGGCACAUCGG” were 156 nM and 27 nM.
Taken in the same sequence, the figures for “AUCAGCUCGUCAGGAUAUACGUCACUACGUCAGCAGUGUGGUAAGAUCACAUGAGGAUCACCCAUGUAGAAGGGACGAGCUGAU” were 21.4 nM and 201 nM.
The like results for “UGUCGGAGCAGAGGAUAUUACAUGAGGAUCACCCAUGUAUGAACCAAUAGCUGGAAACAGCAAUAUAAGAAGGCUGCUCCGACA” were, in that order, 5.59 nM and 5.48 nM.
With “GUAGCAUACAGAGGAUAUCUUUACCGGAAACGGACAUGAGGAUCACCCAUGUGGCGAAAGCCUAGGGAGAAGGCUGAAUGCUAC”, the “apparent Kd” value came to 11.6 nM under setting [3] and 12.3 nM under setting [4].
Consider “AGUAACAGAGGAUAUACUGUUUUAUGUGUUUGUUAUUUUAAACAUGAGGAUCACCCAUGUAGAAGGCUGAAUAA”, for which the “apparent Kd” value worked out at 24.3 nM under setting [1] and 23.4 nM under setting [2].
Taken in the same sequence, the figures for “AAUUAUUUACAGAAGGAGUAAGAUUAUGUAUUACUAGGAUAUGUUCACAUGAGGAUCACCCAUGUCAUUGUAGGUUUUUUAUGU” were 12 nM and 9.95 nM.
In the case of “GUGACGAAUGUAGGAUAUGCUGAGGAAUACUCAGCAGAAGGACAUGAGGAUCACCCAUGUCAUCCUUAUAAUAAAUAUCGUCAC”, the “apparent Kd” value is, setting by setting: under setting [1], 13.4 nM; under setting [2], 17.7 nM.
The like results for “CCAACUGGAGGAUAUGCAGCGGCGGUCUCUUGGUUUGCAUUACAUGAGGAUCACCCAUGUAGAAGGCCGGUUGU” were, in that order, 117 nM and 201 nM.
The like results for “CAUACACAUGAGGAUCACCCAUGUGAGGAUAUGCGUACGUUGUCAGUAGGCGACGUGCGCAGAAGGCGCGUGUU” were, in that order, 60.5 nM and 47.7 nM.
Take “UUAUGAUAGAUAGGAUAUACUAUGGUUUAAGAAGUAGAAGGAUCAAUUGGGAAAUGUACAUGAGGAUCACCCAUGUUAUAGGUU”: the “apparent Kd” value is 37.1 nM under setting [3] and 33.7 nM under setting [4].
